Experimental data: PubChem BioAssay AID463152 (The Scripps Research Institute Molecular Screening Center, 2010)
pIC50: −log10 of the molar value.

Molecular target: Nuclear receptor ROR-alpha (Homo sapiens) (UniProt P35398)
Test: dose-dependent lowering of GAL4-RORa luciferase – cell-based, luminescence, assay provider, RORA inverse agonist project, dose response (AID 463152)
Details: HEK293T GAL4-RORa LBD luciferase reporter, 20 h
Method in brief: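 Measure: IC50 from four-parameter fit of signal relative to DMSO | Assay system: HEK293T with GAL4-RORα LBD and UAS-luciferase reporter | Repeats: Eight replicates | Detection: Luminescence | Control set: DMSO vehicle-treated cells as normalization reference | Timing: 20 h compound exposure after 24 h reverse transfection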

Sequence of Nuclear receptor ROR-alpha (Homo sapiens) (P35398 whole entry, looked up, the tested form may be a part): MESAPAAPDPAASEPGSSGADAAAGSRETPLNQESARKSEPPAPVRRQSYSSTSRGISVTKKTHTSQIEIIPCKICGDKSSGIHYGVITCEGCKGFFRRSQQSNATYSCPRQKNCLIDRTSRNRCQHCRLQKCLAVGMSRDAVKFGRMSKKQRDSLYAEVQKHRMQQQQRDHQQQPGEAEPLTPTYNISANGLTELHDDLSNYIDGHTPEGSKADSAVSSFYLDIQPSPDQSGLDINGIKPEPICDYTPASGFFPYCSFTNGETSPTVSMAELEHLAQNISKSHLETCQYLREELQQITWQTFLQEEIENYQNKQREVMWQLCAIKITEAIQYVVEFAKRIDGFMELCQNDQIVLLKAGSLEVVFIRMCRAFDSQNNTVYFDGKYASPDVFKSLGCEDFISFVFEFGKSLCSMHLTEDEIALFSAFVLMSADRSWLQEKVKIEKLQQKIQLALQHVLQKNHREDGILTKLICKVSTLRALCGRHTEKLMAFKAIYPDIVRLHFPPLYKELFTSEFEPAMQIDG

SMILES: O=S(=O)(Nc1ccc(C(O)(C(F)(F)F)C(F)(F)F)cc1)c1cccs1
- pIC50: 6.32
